Reference: ChEMBL document CHEMBL4765486, “Novel Nonsecosteroidal Vitamin D Receptor Modulator Combined with Gemcitabine Enhances Pancreatic Cancer Therapy through Remodeling of the Tumor Microenvironment” (J Med Chem, 2021)
Calls of active or inactive are those of the source.

Experiments:
[1] = system: LTC-14; test: Inhibition of rat LTC-14 cells activation assessed as inhibition of Hgf mRNA expression at 0.5 uM treated under conditioned media of DSL-6A/C1 cells for 24 hrs by q-PCR analysis; type: functional, cell-based
In short: (§1)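 LTC-14 PSCs were exposed for 24 h to conditioned medium from rat DSL-6A/C1 cancer cells containing compound at 0.5 μM. Pdgfa, Pdgfb, Fgf2, Hgf and Periodin mRNA were quantified by RT-qPCR. Three repeats, mean ± SD versus CM alone.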

[2] = Cytotoxicity against rat LTC-14 cells assessed as reduction in cell proliferation incubated for 24 hrs by MTT assay; type: cell-based; conditions: LTC-14, 24 h
[3] = system: LTC-14; test: Inhibition of rat LTC-14 cells activation assessed decrease in TGF-beta1 induced collagen 1 protein expression at 0.5 uM incubated for 24 hrs by Western blot analysis; type: functional, cell-based
In short: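 LTC-14 cells were treated for 24 h with compound (0.5 μM) plus TGF-β1 (0.5 ng/mL in the text, 5 ng/mL in the methods). Lysates were run on 10% SDS-PAGE, transferred to PVDF and probed with rabbit anti-collagen I, with β-actin as reference. Bands were quantified by densitometry versus TGF-β1 alone.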

[4] = system: LTC-14; test: Inhibition of rat LTC-14 cells activation assessed decrease in TGF-beta1 induced Acta2 mRNA expression at 0.5 uM incubated for 24 hrs by q-PCR analysis; type: functional, cell-based
In short: (§2)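 Immortalized rat PSC line LTC-14, about 1×10^5 cells per well, was grown 24 h at 37 °C in 5% CO2. Cells then received compound (0.5 μM) plus TGF-β1 for 24 h; TGF-β1 is stated as 0.5 ng/mL in the text and 5 ng/mL in the methods. Col1a1 and Acta2 mRNA were measured by RT-qPCR. Mean ± SD versus TGF-β1 alone.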

[5] = system: LTC-14; test: Inhibition of rat LTC-14 cells activation assessed as inhibition of Fgf mRNA expression at 0.5 uM treated under conditioned media of DSL-6A/C1 cells for 24 hrs by q-PCR analysis; type: functional, cell-based; in short: as §1
[6] = system: LTC-14; test: Inhibition of rat LTC-14 cells activation assessed as inhibition of PDGFA mRNA expression at 0.5 uM treated under conditioned media of DSL-6A/C1 cells for 24 hrs by q-PCR analysis; type: functional, cell-based; in short: as §1
[7] = system: LTC-14; test: Inhibition of rat LTC-14 cells activation assessed as inhibition of PDGFB mRNA expression at 0.5 uM treated under conditioned media of DSL-6A/C1 cells for 24 hrs by q-PCR analysis; type: functional, cell-based; in short: as §1
[8] = system: LTC-14; test: Inhibition of rat LTC-14 cells activation assessed as inhibition of Periodin-mRNA expression at 0.5 uM treated under conditioned media of DSL-6A/C1 cells for 24 hrs by q-PCR analysis; type: functional, cell-based; in short: as §1
[9] = Cytotoxicity against rat DSL-6A/C1 cells assessed as reduction in cell proliferation at 0.5 uM incubated for 24 hrs by MTT assay; type: cell-based; conditions: dsl-6a/c1, 24 h
[10] = system: LTC-14; test: Inhibition of rat LTC-14 cell activation assessed decrease in TGF-beta1 induced Colla1 mRNA expression at 0.5 uM incubated for 24 hrs by q-PCR analysis; type: functional; in short: as §2
[11] = target: T1, Vitamin D3 receptor (Homo sapiens) (UniProt P11473); test: Binding affinity to VDR (unknown origin) at 1 uM by fluorescence polarization assay relative to calcipotriol
T1 sequence (whole entry): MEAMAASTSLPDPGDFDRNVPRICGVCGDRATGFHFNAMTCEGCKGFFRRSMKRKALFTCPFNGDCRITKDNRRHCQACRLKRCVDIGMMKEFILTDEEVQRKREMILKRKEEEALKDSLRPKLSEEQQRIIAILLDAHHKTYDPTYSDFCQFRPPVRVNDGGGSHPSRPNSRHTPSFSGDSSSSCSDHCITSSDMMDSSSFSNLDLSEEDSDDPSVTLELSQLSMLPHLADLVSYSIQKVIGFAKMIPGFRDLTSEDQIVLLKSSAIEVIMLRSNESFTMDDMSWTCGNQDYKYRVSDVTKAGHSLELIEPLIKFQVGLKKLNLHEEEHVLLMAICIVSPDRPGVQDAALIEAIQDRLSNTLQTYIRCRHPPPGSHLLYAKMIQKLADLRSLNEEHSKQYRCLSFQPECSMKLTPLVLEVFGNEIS
In short: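 PolarScreen VDR competitor fluorescence polarization assay with compounds at 1 μM in triplicate. Read-out used 535 nm excitation and 590 nm emission filters.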

[12] = system: LTC-14; test: Inhibition of rat LTC-14 cells interaction with DSL-6A/C1 cells in conditioned media assessed as inhibition of POSTN protein expression at 0.5 uM measured after 24 hrs by Western blot analysis; type: functional, cell-based
In short: (§3)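 LTC-14 cells were treated for 24 h with DSL-6A/C1 conditioned medium plus compound (0.5 μM). Proteins were separated on 10% SDS-PAGE, transferred to PVDF and probed with rabbit anti-PDGF-A or anti-POSTN, with β-actin as loading reference.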

[13] = system: LTC-14; test: Inhibition of rat LTC-14 cells interaction with DSL-6A/C1 cells in conditioned media assessed as inhibition of PDGF-A protein expression at 0.5 uM measured after 24 hrs by Western blot analysis; type: functional, cell-based; in short: as §3

Question: For `CCN(CC)CCNC(=O)c1ccc(C(CC)(CC)c2ccc(OCCC(C)(C)O)c(C)c2)n1CC`, which inhibition [1] is on record?
Answer: Active

Question: What about the IC50 [2] of the same compound?
Answer: > 10 µM

Question: What about the inhibition [3] of the same compound?
Answer: Active

Question: What about the inhibition [4] of the same compound?
Answer: Active

Question: And the inhibition [5]?
Answer: Active

Question: And the inhibition [6]?
Answer: Active

Question: And the inhibition [7]?
Answer: Active

Question: What about the inhibition [8] of the same compound?
Answer: Active

Question: What about the Activity [9] of the same compound?
Answer: Non-Toxic

Question: And the inhibition [10]?
Answer: Active

Question: And the RBA [11]?
Answer: 36%

Question: With `CCn1c(C(=O)NCCN2CCCCC2)ccc1C(CC)(CC)c1ccc(OCCC(C)(C)O)c(C)c1` as the compound, how does the inhibition [1] read?
Answer: Active

Question: What about the IC50 [2] of the same compound?
Answer: > 10 µM

Question: And the inhibition [3]?
Answer: Active

Question: What about the inhibition [4] of the same compound?
Answer: Active

Question: What about the inhibition [5] of the same compound?
Answer: Active

Question: What about the inhibition [6] of the same compound?
Answer: Active

Question: And the inhibition [7]?
Answer: Active

Question: And the inhibition [8]?
Answer: Active

Question: What about the Activity [9] of the same compound?
Answer: Non-Toxic

Question: What about the inhibition [10] of the same compound?
Answer: Active

Question: And the RBA [11]?
Answer: 24%

Question: Which inhibition [1] does the source give for `CCn1cc(C(CC)(CC)c2ccc(OCC(C)O)c(C)c2)cc1C(=O)NCCN1CCCCC1` (stereo unspecified) here?
Answer: Active

Question: And the IC50 [2]?
Answer: > 10 µM

Question: And the inhibition [3]?
Answer: Active

Question: What about the inhibition [4] of the same compound?
Answer: Active

Question: And the inhibition [5]?
Answer: Active

Question: And the inhibition [6]?
Answer: Active

Question: What about the inhibition [7] of the same compound?
Answer: Active

Question: And the inhibition [8]?
Answer: Active

Question: What about the Activity [9] of the same compound?
Answer: Non-Toxic

Question: What about the inhibition [10] of the same compound?
Answer: Active

Question: And the RBA [11]?
Answer: inactive

Question: Which results are given for `CCn1c(C(=O)NCC2CCCO2)ccc1C(CC)(CC)c1ccc(OCCC(C)(C)O)c(C)c1` (stereo unspecified)?
Answer: IC50 [2]: > 10 µM; inhibition [3]: Active; inhibition [4]: Active; inhibition [10]: Active; RBA ([11]; filed as agonist): 59%

Question: For `CCn1cc(C(CC)(CC)c2ccc(OCC(C)O)c(C)c2)cc1C(=O)NCCN(C)C` (stereo unspecified), which IC50 [2] is on record?
Answer: > 10 µM

Question: And the inhibition [3]?
Answer: Active

Question: And the inhibition [4]?
Answer: Active

Question: What about the inhibition [10] of the same compound?
Answer: Active

Question: What about the RBA ([11]; filed as agonist) of the same compound?
Answer: 70%

Question: What does the source list for `CCn1cc(C(CC)(CC)c2ccc(OCC(C)O)c(C)c2)cc1C(=O)NCCN1CCOCC1` (stereo unspecified)?
Answer: IC50 [2]: > 10 µM; inhibition [3]: Active; inhibition [4]: Active; inhibition [10]: Active; RBA [11]: 36%

Question: With `CCn1cc(C(CC)(CC)c2ccc(OCC(C)O)c(C)c2)cc1C(=O)NCCCN1CCOCC1` (stereo unspecified) as the compound, how does the IC50 [2] read?
Answer: > 10 µM

Question: And the inhibition [3]?
Answer: Active

Question: What about the inhibition [4] of the same compound?
Answer: Active

Question: And the inhibition [10]?
Answer: Active

Question: And the RBA ([11]; filed as agonist)?
Answer: 71%

Question: What does the source list for `CCN(CC)CCCNC(=O)c1cc(C(CC)(CC)c2ccc(OCCCCC(O)(CC)CC)c(C)c2)cn1CC`?
Answer: IC50 [2]: > 10 µM; inhibition [3]: Active; inhibition [4]: Active; inhibition [10]: Active; RBA [11]: 27%

Question: With `CCN(CC)CCCNC(=O)c1cc(C(CC)(CC)c2ccc(OCC(O)c3ccccc3)c(C)c2)cn1CC` (stereo unspecified) as the compound, how does the IC50 [2] read?
Answer: > 10 µM

Question: And the inhibition [3]?
Answer: Active

Question: And the inhibition [4]?
Answer: Active

Question: What about the inhibition [10] of the same compound?
Answer: Active

Question: And the RBA ([11]; filed as agonist)?
Answer: 59%

Question: What does the source list for `CCN(CC)CCCNC(=O)c1ccc(C(CC)(CC)c2ccc(OCC(C)O)c(C)c2)n1CC` (stereo unspecified)?
Answer: IC50 [2]: > 10 µM; inhibition [3]: Active; inhibition [4]: Active; inhibition [10]: Active; RBA [11]: 30%

Question: With `CCn1c(C(=O)NCCN(C)C)ccc1C(CC)(CC)c1ccc(OCCC(C)(C)O)c(C)c1` as the compound, how does the IC50 [2] read?
Answer: > 10 µM

Question: And the inhibition [3]?
Answer: Active

Question: What about the inhibition [4] of the same compound?
Answer: Active

Question: And the inhibition [10]?
Answer: Active

Question: And the RBA ([11]; filed as agonist)?
Answer: 48%

Question: What does the source list for `CCn1c(C(=O)NCC2CCOCC2)ccc1C(CC)(CC)c1ccc(OCCC(C)(C)O)c(C)c1`?
Answer: IC50 [2]: > 10 µM; inhibition [3]: Active; inhibition [4]: Active; inhibition [10]: Active; RBA ([11]; filed as agonist): 77%

Question: With `CCCC(O)(CCC)CCOc1ccc(C(CC)(CC)c2ccc(C(=O)NCCCN(CC)CC)n2CC)cc1C` as the compound, how does the IC50 [2] read?
Answer: > 10 µM

Question: And the inhibition [3]?
Answer: Active

Question: And the inhibition [4]?
Answer: Active

Question: What about the inhibition [10] of the same compound?
Answer: Active

Question: And the RBA ([11]; filed as agonist)?
Answer: 54%

Question: For `CCN(CC)CCCNC(=O)c1cc(C(CC)(CC)c2ccc(OCCC(O)(CC)CC)c(C)c2)cn1CC`, which IC50 [2] is on record?
Answer: > 10 µM

Question: What about the inhibition [3] of the same compound?
Answer: Active

Question: And the inhibition [4]?
Answer: Active

Question: And the inhibition [10]?
Answer: Active

Question: And the RBA ([11]; filed as agonist)?
Answer: 51%

Question: Which IC50 [2] does the source give for `CCn1cc(C(CC)(CC)c2ccc(OCC(C)O)c(C)c2)cc1C(=O)NCCCN(CCO)CCO` (stereo unspecified) here?
Answer: > 10 µM

Question: What about the inhibition [3] of the same compound?
Answer: Active

Question: And the inhibition [4]?
Answer: Active

Question: What about the inhibition [10] of the same compound?
Answer: Active

Question: What about the RBA ([11]; filed as agonist) of the same compound?
Answer: 70%

Question: For `CCn1c(C(=O)NCCN2CCN(C)CC2)ccc1C(CC)(CC)c1ccc(OCCC(C)(C)O)c(C)c1`, which inhibition [1] is on record?
Answer: Active

Question: What about the IC50 [2] of the same compound?
Answer: > 10 µM

Question: And the inhibition [12]?
Answer: Active

Question: What about the inhibition [3] of the same compound?
Answer: Active

Question: And the inhibition [4]?
Answer: Active

Question: What about the inhibition [5] of the same compound?
Answer: Active

Question: And the inhibition [6]?
Answer: Active

Question: What about the inhibition [7] of the same compound?
Answer: Active

Question: And the inhibition [8]?
Answer: Active

Question: What about the Activity [9] of the same compound?
Answer: Non-Toxic

Question: What about the inhibition [10] of the same compound?
Answer: Active

Question: And the inhibition [13]?
Answer: Active

Question: And the RBA ([11]; filed as agonist)?
Answer: 68%
